Experimental data published in ChEMBL document CHEMBL3044709, “Antimicrobial furostanol saponins from the seeds of Capsicum annuum L. var. acuminatum” (2002).
≈ marks a conversion by molar mass, not a printed value.

What was measured:
Format in all cases: functional
[1] = test system: Escherichia coli; experiment: Antimicrobial activity against Escherichia coli DSM 682 after 48 hr by agar dilution method; conditions: DSM 682, 48 h
How it was run: (§1)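 Agar dilution on standard plate count agar: 0.5 mL of a 2-fold serial dilution of sample mixed into 9.5 mL medium, poured into Petri dishes, organism streaked on the surface. Incubated at 28 °C (36 and 48 h). MIC is the lowest tested concentration with no visible growth.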

[2] = test system: Escherichia coli; experiment: Antimicrobial activity against Escherichia coli ATCC 35346 after 48 hr by agar dilution method; conditions: ATCC 35346, 48 h; how it was run: as §1
[3] = test system: Stutzerimonas stutzeri; experiment: Antimicrobial activity against Pseudomonas stutzeri ATCC 962 after 48 hr by agar dilution method; conditions: ATCC 962, 48 h; how it was run: as §1
[4] = test system: Pseudomonas aeruginosa; experiment: Antimicrobial activity against Pseudomonas aeruginosa DSM 1117 after 48 hr by agar dilution method; conditions: DSM 1117, 48 h; how it was run: as §1
[5] = test system: Limosilactobacillus fermentum; experiment: Antimicrobial activity against Lactobacillus fermentum DSM 20052 after 48 hr by agar dilution method; conditions: DSM 20052, 48 h; how it was run: as §1
[6] = test system: Lacticaseibacillus casei; experiment: Antimicrobial activity against Lactobacillus casei DSM 20011 after 48 hr by agar dilution method; conditions: DSM 20011, 48 h; how it was run: as §1
[7] = test system: Lactiplantibacillus plantarum; experiment: Antimicrobial activity against Lactobacillus plantarum DSM 20174 after 48 hr by agar dilution method; conditions: DSM 20174, 48 h; how it was run: as §1
[8] = test system: Lacticaseibacillus rhamnosus; experiment: Antimicrobial activity against Lactobacillus rhamnosus DSM 20021 after 48 hr by agar dilution method; conditions: DSM 20021, 48 h; how it was run: as §1
[9] = test system: Bacillus cereus; experiment: Antimicrobial activity against Bacillus cereus DSM 345 after 48 hr by agar dilution method; conditions: DSM 345, 48 h; how it was run: as §1
[10] = test system: Micrococcus luteus; experiment: Antimicrobial activity against Micrococcus luteus DSM 348 after 48 hr by agar dilution method; conditions: DSM 348, 48 h; how it was run: as §1
[11] = test system: Staphylococcus aureus; experiment: Antimicrobial activity against Staphylococcus aureus subsp. aureus DSM 346 after 48 hr by agar dilution method; conditions: DSM 346, 48 h; how it was run: as §1
[12] = test system: Staphylococcus epidermidis; experiment: Antimicrobial activity against Staphylococcus epidermidis DSM 1798 after 48 hr by agar dilution method; conditions: DSM 1798, 48 h; how it was run: as §1
[13] = test system: Bacillus licheniformis; experiment: Antimicrobial activity against Bacillus licheniformis DSM 13=ATCC 14580 after 48 hr by agar dilution method; conditions: DSM 13 = ATCC 14580, 48 h; how it was run: as §1
[14] = test system: Bacillus subtilis; experiment: Antimicrobial activity against Bacillus subtilis DSM 345 after 48 hr by agar dilution method; conditions: DSM 345, 48 h; how it was run: as §1
[15] = test system: Rhizopus arrhizus; experiment: Antimicrobial activity against Rhizopus oryzae ATCC 56536 after 48 hr by agar dilution method; conditions: ATCC 56536, 48 h
How it was run: (§2)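 Fungi tested by agar dilution in malt agar. Serial 2-fold sample dilutions (0.5 mL) were mixed with 9.5 mL medium and plated, then streaked with the organism. Incubation at 28 °C for 36 and 48 h. MIC is the lowest tested concentration without growth.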

[16] = test system: Trichoderma viride; experiment: Antimicrobial activity against Hypocrea rufa ATCC 28020 after 48 hr by agar dilution method; conditions: ATCC 28020, 48 h; how it was run: as §2
[17] = test system: Setophoma terrestris; experiment: Antimicrobial activity against Setophoma terrestris ATCC 11321 after 48 hr by agar dilution method; conditions: ATCC 11321, 48 h; how it was run: as §2
[18] = test system: Penicillium expansum; experiment: Antimicrobial activity against Penicillium expansum ATCC 7861 after 48 hr by agar dilution method; conditions: ATCC 7861, 48 h; how it was run: as §2
[19] = test system: Enterococcus faecalis; experiment: Antimicrobial activity against Enterococcus faecalis DSM 2570 after 48 hr by agar dilution method; conditions: DSM 2570, 48 h; how it was run: as §1

Row | SMILES | MIC [1] [µg/mL] | MIC [2] [µg/mL] | MIC [3] [µg/mL] | MIC [4] [µg/mL] | MIC [5] [µg/mL] | MIC [6] [µg/mL] | MIC [7] [µg/mL] | MIC [8] [µg/mL] | MIC [9] [µg/mL] | MIC [10] [µg/mL] | MIC [11] [µg/mL] | MIC [12] [µg/mL] | MIC [13] [µg/mL] | MIC [14] [µg/mL] | MIC [15] [µg/mL] | MIC [16] [µg/mL] | MIC [17] [µg/mL] | MIC [18] [µg/mL] | MIC [19] [µg/mL]
1 | C[C@H](CCC1(O)O[C@H]2C[C@H]3[C@@H]4CC[C@H]5C[C@@H](O[C@@H]6O[C@H](CO)[C@H](O[C@@H]7O[C@H](CO)[C@@H](O)[C@H](O[C@@H]8O[C@H](CO)[C@@H](O)[C@H](O)[C@H]8O)[C@H]7O[C@@H]7O[C@H](CO)[C@@H](O)[C@H](O[C@@H]8O[C@H](CO)[C@@H](O)[C@H](O)[C@H]8O)[C@H]7O)[C@H](O)[C@H]6O)CC[C@]5(C)[C@H]4CC[C@]3(C)[C@H]2[C@@H]1C)CO[C@@H]1O[C@H](CO)[C@@H](O)[C@H](O)[C@H]1O (stereo not given in full) [CAPSICOSIDE G] | 1000 (≈ 710 µM) | 1000 (≈ 710 µM) | > 1000 | > 1000 | 1000 (≈ 710 µM) | 1000 (≈ 710 µM) | 1000 (≈ 710 µM) | 1000 (≈ 710 µM) | 1000 (≈ 710 µM) | > 1000 | > 1000 | > 1000 | > 1000 | > 1000 | 1000 (≈ 710 µM) | 1000 (≈ 710 µM) | 1000 (≈ 710 µM) | 1000 (≈ 710 µM) | > 1000
2 | C=C[C@](C)(CC/C=C(\C)CC/C=C(\C)CC/C=C(/C)CO[C@@H]1O[C@@H](C)[C@H](O)[C@@H](O[C@@H]2O[C@H](CO[C@@H]3O[C@@H](C)[C@H](O)[C@@H](O)[C@H]3O)[C@@H](O)[C@H](O)[C@H]2O)[C@H]1O)O[C@@H]1O[C@H](CO)[C@@H](O)[C@H](O)[C@H]1O[C@@H]1O[C@H](CO)[C@@H](O)[C@H](O)[C@H]1O [CAPSIANOSIDE II] | 1000 (≈ 921 µM) | 1000 (≈ 921 µM) | > 1000 | > 1000 | 1000 (≈ 921 µM) | 1000 (≈ 921 µM) | 1000 (≈ 921 µM) | 1000 (≈ 921 µM) | 1000 (≈ 921 µM) | > 1000 | > 1000 | > 1000 | > 1000 | > 1000 | 1000 (≈ 921 µM) | 1000 (≈ 921 µM) | 1000 (≈ 921 µM) | 1000 (≈ 921 µM) | > 1000
3 | C[C@H](CCC1(O)O[C@H]2C[C@H]3[C@@H]4CC[C@H]5C[C@@H](O[C@@H]6O[C@H](CO)[C@H](O[C@@H]7O[C@H](CO)[C@@H](O)[C@H](O[C@@H]8OC[C@@H](O)[C@H](O)[C@H]8O)[C@H]7O[C@@H]7O[C@H](CO)[C@@H](O)[C@H](O[C@@H]8O[C@H](CO)[C@@H](O)[C@H](O)[C@H]8O)[C@H]7O)[C@H](O)[C@H]6O)CC[C@]5(C)[C@H]4CC[C@]3(C)[C@H]2[C@@H]1C)CO[C@@H]1O[C@H](CO)[C@@H](O)[C@H](O)[C@H]1O (stereo not given in full) [CAPSICOSIDE D] | 1000 (≈ 726 µM) | 1000 (≈ 726 µM) | > 1000 | > 1000 | 1000 (≈ 726 µM) | 1000 (≈ 726 µM) | 1000 (≈ 726 µM) | 1000 (≈ 726 µM) | 1000 (≈ 726 µM) | > 1000 | > 1000 | > 1000 | > 1000 | > 1000 | 1000 (≈ 726 µM) | > 1000 | 1000 (≈ 726 µM) | > 1000 | > 1000
4 | C[C@H](CCC1(O)O[C@H]2C[C@H]3[C@@H]4CC[C@H]5C[C@@H](O[C@@H]6O[C@H](CO)[C@H](O[C@@H]7O[C@H](CO)[C@@H](O)[C@H](O[C@@H]8OC[C@@H](O)[C@H](O)[C@H]8O)[C@H]7O[C@@H]7O[C@H](CO)[C@@H](O)[C@H](O)[C@H]7O)[C@H](O)[C@H]6O)CC[C@]5(C)[C@H]4CC[C@]3(C)[C@H]2[C@@H]1C)CO[C@@H]1O[C@H](CO)[C@@H](O)[C@H](O)[C@H]1O (stereo not given in full) [TIMOSAPONIN I2] | 1000 (≈ 823 µM) | 1000 (≈ 823 µM) | > 1000 | > 1000 | 1000 (≈ 823 µM) | 1000 (≈ 823 µM) | 1000 (≈ 823 µM) | 1000 (≈ 823 µM) | 1000 (≈ 823 µM) | > 1000 | > 1000 | > 1000 | > 1000 | > 1000 | 1000 (≈ 823 µM) | > 1000 | 1000 (≈ 823 µM) | > 1000 | > 1000
5 | C[C@H](CCC1(O)O[C@H]2C[C@H]3[C@@H]4CC[C@H]5C[C@@H](O[C@@H]6O[C@H](CO)[C@H](O[C@@H]7O[C@H](CO)[C@@H](O)[C@H](O[C@@H]8O[C@H](CO)[C@@H](O)[C@H](O)[C@H]8O)[C@H]7O[C@@H]7O[C@H](CO)[C@@H](O)[C@H](O[C@@H]8O[C@H](CO)[C@@H](O)[C@H](O)[C@H]8O)[C@H]7O)[C@H](O)[C@H]6O)[C@H](O)C[C@]5(C)[C@H]4CC[C@]3(C)[C@H]2[C@@H]1C)CO[C@@H]1O[C@H](CO)[C@@H](O)[C@H](O)[C@H]1O (stereo not given in full) [CAPSICOSIDE A] | 1000 (≈ 702 µM) | 1000 (≈ 702 µM) | > 1000 | > 1000 | 1000 (≈ 702 µM) | 1000 (≈ 702 µM) | 1000 (≈ 702 µM) | 1000 (≈ 702 µM) | 1000 (≈ 702 µM) | > 1000 | > 1000 | > 1000 | > 1000 | > 1000 | 1000 (≈ 702 µM) | > 1000 | 1000 (≈ 702 µM) | 1000 (≈ 702 µM) | > 1000
6 | COC1(CC[C@@H](C)CO[C@@H]2O[C@H](CO)[C@@H](O)[C@H](O)[C@H]2O)O[C@H]2C[C@H]3[C@@H]4CC[C@H]5C[C@@H](O[C@@H]6O[C@H](CO)[C@H](O[C@@H]7O[C@H](CO)[C@@H](O)[C@H](O[C@@H]8OC[C@@H](O)[C@H](O)[C@H]8O)[C@H]7O[C@@H]7O[C@H](CO)[C@@H](O)[C@H](O[C@@H]8O[C@H](CO)[C@@H](O)[C@H](O)[C@H]8O)[C@H]7O)[C@H](O)[C@H]6O)CC[C@]5(C)[C@H]4CC[C@]3(C)[C@H]2[C@@H]1C (stereo not given in full) [22-O-METHYL-CAPSICOSIDE D] | 1000 (≈ 719 µM) | 1000 (≈ 719 µM) | > 1000 | > 1000 | 1000 (≈ 719 µM) | 1000 (≈ 719 µM) | 1000 (≈ 719 µM) | 1000 (≈ 719 µM) | 1000 (≈ 719 µM) | > 1000 | > 1000 | > 1000 | > 1000 | > 1000 | – | – | – | – | > 1000
7 | CC1=C(CC[C@@H](C)CO[C@@H]2O[C@H](CO)[C@@H](O)[C@H](O)[C@H]2O)O[C@H]2C[C@H]3[C@@H]4CC[C@H]5C[C@@H](O[C@@H]6O[C@H](CO)[C@H](O[C@@H]7O[C@H](CO)[C@@H](O)[C@H](O[C@@H]8O[C@H](CO)[C@@H](O)[C@H](O)[C@H]8O)[C@H]7O[C@@H]7O[C@H](CO)[C@@H](O)[C@H](O[C@@H]8O[C@H](CO)[C@@H](O)[C@H](O)[C@H]8O)[C@H]7O)[C@H](O)[C@H]6O)[C@H](O)C[C@]5(C)[C@H]4CC[C@]3(C)[C@@H]12 [Capsicoside F] | 1000 (≈ 711 µM) | 1000 (≈ 711 µM) | > 1000 | > 1000 | 1000 (≈ 711 µM) | 1000 (≈ 711 µM) | 1000 (≈ 711 µM) | 1000 (≈ 711 µM) | 1000 (≈ 711 µM) | > 1000 | > 1000 | > 1000 | > 1000 | > 1000 | – | – | – | – | > 1000
